Data as given in ChEMBL document CHEMBL1122285, “New myocardial imaging agents: stabilization of radioiodine as a terminal vinyl iodide moiety on tellurium fatty acids” (J Med Chem, 1983).
Values joined by “and” are separate entries in the source; they are usually repeats but may differ in a detail not shown here. Equal entries are not always repeated.

Tests used:
[1] = test system: Rattus norvegicus; assay: Tested for distribution of radioactivity iodine 125 in heart of rat after 3 days intravenous administration; assay type: ADME, organism-based; conditions: in vivo, 72 h
Procedure, shortened: (§1)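 Fischer 344 rats, four per time point, under ether anaesthesia. Each received ~8.6 μCi of 125I-labelled fatty acid (sp act ~20 mCi/mmol) by lateral tail vein in 0.5 mL 6% bovine serum albumin with 10% final ethanol, filtered before injection. Percent injected dose/g was calculated against injectate standards and reported as mean (range). Thyroid weight was taken as body weight × 7.5 mg/100 g.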

[2] = test system: Rattus norvegicus; assay: Tested for distribution of radioactivity iodine 125 in heart of rat after 30 min of intravenous administration (value in parentheses indicates range); assay type: ADME, organism-based; conditions: in vivo, 0.5 h; procedure, shortened: as §1
[3] = test system: Rattus norvegicus; assay: Tested for distribution of radioactivity iodine 125 in heart of rat after 4 hours of intravenous administration; assay type: ADME, organism-based; conditions: in vivo; procedure, shortened: as §1
[4] = test system: Rattus norvegicus; assay: Tested for distribution of radioactivity iodine 125 in heart of rat after 60 min of intravenous administration; assay type: ADME, organism-based; conditions: in vivo, 1 h; procedure, shortened: as §1
[5] = test system: Rattus norvegicus; assay: Tested for distribution of radioactivity of iodine 125 in blood of rat after 2 hour of intravenous administration; assay type: ADME, organism-based; conditions: in vivo; procedure, shortened: as §1
[6] = test system: Rattus norvegicus; assay: Tested for distribution of radioactivity of iodine 125 in blood of rat after 30 min of intravenous administration; assay type: ADME, organism-based; conditions: in vivo, 0.5 h; procedure, shortened: as §1
[7] = test system: Rattus norvegicus; assay: Tested for distribution of radioactivity of iodine 125 in blood of rat after 3 days of intravenous administration; assay type: ADME, organism-based; conditions: in vivo, 72 h; procedure, shortened: as §1
[8] = test system: Rattus norvegicus; assay: Tested for distribution of radioactivity of iodine 125 in blood of rat after 4 hours of intravenous administration; assay type: ADME, organism-based; conditions: in vivo; procedure, shortened: as §1
[9] = test system: Rattus norvegicus; assay: Tested for distribution of radioactivity of iodine 125 in blood of rat after 5 min of intravenous administration; assay type: ADME, organism-based; conditions: in vivo; procedure, shortened: as §1
[10] = test system: Rattus norvegicus; assay: Tested for distribution of radioactivity of iodine 125 in blood of rat after 60 min of intravenous administration; assay type: ADME, organism-based; conditions: in vivo, 1 h; procedure, shortened: as §1
[11] = test system: Rattus norvegicus; assay: Tested for distribution of radioactivity of iodine 125 in heart of rat after 5 min of intravenous administration; assay type: ADME, organism-based; conditions: in vivo; procedure, shortened: as §1
[12] = test system: Rattus norvegicus; assay: Tested for distribution of radioactivity of iodine 125 in kidney of rat after 2 hours of intravenous administration; assay type: ADME, organism-based; conditions: in vivo; procedure, shortened: as §1
[13] = test system: Rattus norvegicus; assay: Tested for distribution of radioactivity of iodine 125 in kidney of rat after 3 days of intravenous administration; assay type: ADME, organism-based; conditions: in vivo, 72 h; procedure, shortened: as §1
[14] = test system: Rattus norvegicus; assay: Tested for distribution of radioactivity of iodine 125 in kidney of rat after 30 min of intravenous administration; assay type: ADME, organism-based; conditions: in vivo, 0.5 h; procedure, shortened: as §1
[15] = test system: Rattus norvegicus; assay: Tested for distribution of radioactivity of iodine 125 in kidney of rat after 4 hours of intravenous administration; assay type: ADME, organism-based; conditions: in vivo; procedure, shortened: as §1
[16] = test system: Rattus norvegicus; assay: Tested for distribution of radioactivity of iodine 125 in kidney of rat after 5 min of intravenous administration; assay type: ADME, organism-based; conditions: in vivo; procedure, shortened: as §1
[17] = test system: Rattus norvegicus; assay: Tested for distribution of radioactivity of iodine 125 in liver of rat after 2 hr of intravenous administration; assay type: ADME, organism-based; conditions: in vivo; procedure, shortened: as §1
[18] = test system: Rattus norvegicus; assay: Tested for distribution of radioactivity of iodine 125 in liver of rat after 30 min of intravenous administration; assay type: ADME, organism-based; conditions: in vivo, 0.5 h; procedure, shortened: as §1
[19] = test system: Rattus norvegicus; assay: Tested for distribution of radioactivity of iodine 125 in liver of rat after 3 days of intravenous administration; assay type: ADME, organism-based; conditions: in vivo, 72 h; procedure, shortened: as §1
[20] = test system: Rattus norvegicus; assay: Tested for distribution of radioactivity of iodine 125 in liver of rat after 5 min of intravenous administration; assay type: ADME, organism-based; conditions: in vivo; procedure, shortened: as §1
[21] = test system: Rattus norvegicus; assay: Tested for distribution of radioactivity of iodine 125 in liver of rat after 60 min of intravenous administration; assay type: ADME, organism-based; conditions: in vivo, 1 h; procedure, shortened: as §1
[22] = test system: Rattus norvegicus; assay: Tested for distribution of radioactivity of iodine 125 in thyroid of rat after 30 min of intravenous administration; assay type: ADME, organism-based, Thyroid gland; conditions: in vivo, 0.5 h; procedure, shortened: as §1
[23] = test system: Rattus norvegicus; assay: Tested for distribution of radioactivity of iodine 125 in thyroid of rat after 5 min of intravenous administration; assay type: ADME, organism-based, Thyroid gland; conditions: in vivo; procedure, shortened: as §1
[24] = test system: Rattus norvegicus; assay: Tested for distribution of radioactivity of iodine 125 in thyroid of rat after 60 min of intravenous administration; assay type: ADME, organism-based, Thyroid gland; conditions: in vivo, 1 h; procedure, shortened: as §1
[25] = test system: Rattus norvegicus; assay: Tested for distribution of radioactivity of tellurium-123 in blood of rat after 30 min of intravenous administration; assay type: ADME, organism-based; conditions: in vivo, 0.5 h
Procedure, shortened: (§2)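 123mTe-labelled fatty acid (sp act ~20 mCi/mmol), ~6.8–8.4 μCi per rat, was given by lateral tail vein in 0.5 mL 6% BSA with 10% final ethanol to ether-anaesthetised Fischer 344 rats, four per time point. Tissue activity is expressed as mean % injected dose/g (range) against injectate standards.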

[26] = test system: Rattus norvegicus; assay: Tested for distribution of radioactivity of tellurium-123 in blood of rat after 5 min of intravenous administration; assay type: ADME, organism-based; conditions: in vivo; procedure, shortened: as §2
[27] = test system: Rattus norvegicus; assay: Tested for distribution of radioactivity of tellurium-123 in blood of rat after 60 min of intravenous administration; assay type: ADME, organism-based; conditions: in vivo, 1 h; procedure, shortened: as §2
[28] = test system: Rattus norvegicus; assay: Tested for distribution of radioactivity of tellurium-123 in heart of rat after 5 min of intravenous administration; assay type: ADME, organism-based; conditions: in vivo; procedure, shortened: as §2
[29] = test system: Rattus norvegicus; assay: Tested for distribution of radioactivity of tellurium-123 in heart of rat after 60 min of intravenous administration; assay type: ADME, organism-based; conditions: in vivo, 1 h; procedure, shortened: as §2
[30] = test system: Rattus norvegicus; assay: Tested for distribution of radioactivity of tellurium-123 in kidney of rat after 30 min of intravenous administration; assay type: ADME, organism-based; conditions: in vivo, 0.5 h; procedure, shortened: as §2
[31] = test system: Rattus norvegicus; assay: Tested for distribution of radioactivity of tellurium-123 in kidney of rat after 5 min of intravenous administration; assay type: ADME, organism-based; conditions: in vivo; procedure, shortened: as §2
[32] = test system: Rattus norvegicus; assay: Tested for distribution of radioactivity of tellurium-123 in kidney of rat after 60 min of intravenous administration; assay type: ADME, organism-based; conditions: in vivo, 1 h; procedure, shortened: as §2
[33] = test system: Rattus norvegicus; assay: Tested for distribution of radioactivity of tellurium-123 in liver of rat after 30 min of intravenous administration; assay type: ADME, organism-based; conditions: in vivo, 0.5 h; procedure, shortened: as §2
[34] = test system: Rattus norvegicus; assay: Tested for distribution of radioactivity of tellurium-123 in liver of rat after 5 min of intravenous administration; assay type: ADME, organism-based; conditions: in vivo; procedure, shortened: as §2
[35] = test system: Rattus norvegicus; assay: Tested for distribution of radioactivity of tellurium-123 in liver of rat after 60 min of intravenous administration; assay type: ADME, organism-based; conditions: in vivo, 1 h; procedure, shortened: as §2
[36] = test system: Rattus norvegicus; assay: Tested for distribution of radioactivity of tellurium-123 in lungs of rat after 30 min of intravenous administration; assay type: ADME, organism-based, Lung; conditions: in vivo, 0.5 h; procedure, shortened: as §2
[37] = test system: Rattus norvegicus; assay: Tested for distribution of radioactivity of tellurium-123 in lungs of rat after 5 min of intravenous administration; assay type: ADME, organism-based, Lung; conditions: in vivo; procedure, shortened: as §2
[38] = test system: Rattus norvegicus; assay: Tested for distribution of radioactivity of tellurium-123 in lungs of rat after 60 min of intravenous administration; assay type: ADME, organism-based, Lung; conditions: in vivo, 1 h; procedure, shortened: as §2
[39] = test system: Rattus norvegicus; assay: Tested for distribution of radioactivity of iodine 125 in lungs of rat after 2 hours of intravenous administration; assay type: ADME, organism-based, Lung; conditions: in vivo; procedure, shortened: as §1
[40] = test system: Rattus norvegicus; assay: Tested for distribution of radioactivity of iodine 125 in lungs of rat after 30 min of intravenous administration; assay type: ADME, organism-based, Lung; conditions: in vivo, 0.5 h; procedure, shortened: as §1
[41] = test system: Rattus norvegicus; assay: Tested for distribution of radioactivity of iodine 125 in lungs of rat after 3 days of intravenous administration; assay type: ADME, organism-based, Lung; conditions: in vivo, 72 h; procedure, shortened: as §1
[42] = test system: Rattus norvegicus; assay: Tested for distribution of radioactivity of iodine 125 in lungs of rat after 5 min of intravenous administration; assay type: ADME, organism-based, Lung; conditions: in vivo; procedure, shortened: as §1
[43] = test system: Rattus norvegicus; assay: Tested for distribution of radioactivity of iodine 125 in lungs of rat after 60 min of intravenous administration; assay type: ADME, organism-based, Lung; conditions: in vivo, 1 h; procedure, shortened: as §1
[44] = test system: Rattus norvegicus; assay: Tested for distribution of radioactivity of iodine 125 in liver of rat after 4 hr of intravenous administration; assay type: ADME, organism-based; conditions: in vivo; procedure, shortened: as §1
[45] = test system: Rattus norvegicus; assay: Tested for distribution of radioactivity of tellurium-123 in heart of rat after 30 min of intravenous administration; assay type: ADME, organism-based; conditions: in vivo, 0.5 h; procedure, shortened: as §2
[46] = test system: Rattus norvegicus; assay: Tested for distribution of radioactivity in heart of rat after 2 hours of intravenous administration; assay type: ADME, organism-based; conditions: in vivo; procedure, shortened: as §1
[47] = Tested for distribution of radioactivity of iodine 125 in kidney of rat after 60 min of intravenous administration; assay type: ADME; conditions: in vivo, 1 h; procedure, shortened: as §1

**Q.** Which results are given for `O=C(O)CCCCCCCCCCC[Te]CCC/C=C\I`?
**A.** Injected dose/g [1]: 0.09%; Injected dose/g [2]: 1.52%; Injected dose/g [3]: 0.76%; Injected dose/g [4]: 1.81%; Injected dose/g [5]: 0.68%; Injected dose/g [6]: 0.61%; Injected dose/g [7]: 0.03%; Injected dose/g [8]: 0.65%; Injected dose/g [9]: 0.15%; Injected dose/g [10]: 0.69%; Injected dose/g [11]: 1.46%; Injected dose/g [12]: 0.96%; Injected dose/g [13]: 0.08%; Injected dose/g [14]: 1.04%; Injected dose/g [15]: 0.93%; Injected dose/g [16]: 1.01%; Injected dose/g [17]: 2.45%; Injected dose/g [18]: 5.32%; Injected dose/g [19]: 0.09%; Injected dose/g [20]: 8.78%; Injected dose/g [21]: 4.39%; Injected dose/g [22]: 5.64%; Injected dose/g [23]: 1.62%; Injected dose/g [24]: 13.41%; Injected dose/g [25]: 0.84%; Injected dose/g [26]: 0.32% and 0.25%; Injected dose/g [27]: 0.95%; Injected dose/g [28]: 2.09%; Injected dose/g [29]: 1.92% and 0.83%; Injected dose/g [30]: 1.73% and 1.62%; Injected dose/g [31]: 1.46% and 1.54%; Injected dose/g [32]: 1.85%; Injected dose/g [33]: 5.53%; Injected dose/g [34]: 7.78% and 8.26%; Injected dose/g [35]: 4.49%; Injected dose/g [36]: 1.03%; Injected dose/g [37]: 0.91%; Injected dose/g [38]: 1% and 1.49%; Injected dose/g [39]: 0.81%; Injected dose/g [40]: 0.89%; Injected dose/g [41]: 0.1%; Injected dose/g [42]: 0.92%; Injected dose/g [43]: 1.02%; Injected dose/g [44]: 1.95%; Injected dose/g [45]: 1.98%; Injected dose/g [46]: 1.03%; Injected dose/g [47]: 1.15%
